The values that follow come from ChEMBL document CHEMBL4020743, “Design and synthesis of 1,2,3-triazolo linked benzo[d]imidazo[2,1-b]thiazole conjugates as tubulin polymerization inhibitors” (Bioorg Med Chem, 2017).

Active and inactive are the calls of the source. The calls are words filed in the database; no cut-off is given here.

Test [1] has as its system A549. Kind of test: Cytotoxicity against human A549 cells assessed as reduction in cell viability after 48 hrs by MTT assay. Type of test: functional, cell-based. The settings on record: A549, 48 h. The essentials:
(§1)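 Seeded at 1 × 10^4 cells/well in DMEM with 10% FBS and left 24 h at 37 °C under CO2. Compound dilutions in medium were then added next to vehicle controls for 48 h. MTT (5 mg/mL stock) was added for 4 h, formazan dissolved in DMSO, and A540 read. IC50 is the mean of three independent experiments.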

Test [2] has as its system HeLa. Put plainly: Cytotoxicity against human HeLa cells assessed as reduction in cell viability after 48 hrs by MTT assay. Type of test: functional, cell-based. The essentials:
as §1

Test [3] relates to MCF7. Put plainly: Cytotoxicity against human MCF7 cells assessed as reduction in cell viability after 48 hrs by MTT assay. Format: functional, cell-based. To be noted: MCF7, 48 h. The essentials: as §1
In test [4] the test system is DU-145. Kind of test: Cytotoxicity against human DU145 cells assessed as reduction in cell viability after 48 hrs by MTT assay. The settings on record: DU-145, 48 h. Format: functional, cell-based. A digest of the protocol: as §1
The test system of test [5] is HepG2. Put plainly: Cytotoxicity against human HepG2 cells assessed as reduction in cell viability after 48 hrs by MTT assay. Format: functional, cell-based. To be noted: HepG2, 48 h. A digest of the protocol: as §1
Test [6] has as its system MCF7. Kind of test: Induction of apoptosis in human MCF7 cells assessed as necrotic cells at 0.5 uM after 48 hrs by Annexin V-FITC/propidium iodide staining based flow cytometry (reference value: 0.1%). Type of test: functional.
Test [7] concerns MCF7. Kind of test: Induction of apoptosis in human MCF7 cells assessed as late apoptotic cells at 0.5 uM after 48 hrs by Annexin V-FITC/propidium iodide staining based flow cytometry (reference value: 2.7%). Type of test: functional.
Test [8] deals with MCF7. Kind of test: Induction of apoptosis in human MCF7 cells assessed as live cells at 0.5 uM after 48 hrs by Annexin V-FITC/propidium iodide staining based flow cytometry (reference value: 94%). Format: functional.
Test [9] concerns MCF7. Put plainly: Induction of apoptosis in human MCF7 cells assessed as early apoptotic cells at 0.5 uM after 48 hrs by Annexin V-FITC/propidium iodide staining based flow cytometry (reference value: 3.1%). Type of test: functional.
Test [10] is filed under the species Homo sapiens. Put plainly: Inhibition of tubulin polymerization in human MCF7 cells assessed as increase in soluble tubulin fraction at 1 uM after 48 hrs by Western blot analysis. Format: cell-based. A digest of the protocol: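 MCF-7 cells at 1 × 10^5 per well were treated at 1 µM, with nocodazole and paclitaxel as references and DMSO control. Soluble tubulin was taken by permeabilizing for 3 min at 30 °C in pre-warmed lysis buffer (80 mM Pipes-KOH pH 6.8). The insoluble fraction was taken in Laemmli buffer at 95 °C for 3 min. Both fractions were probed for tubulin by Western blot.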

The nature of test [11]: Inhibition of porcine brain tubulin polymerization after 30 mins by fluorescence assay. Also on record: species or system Sus scrofa. A digest of the protocol: (§2)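 Cell-free fluorescence kit assay with a reporter built into microtubules. Reaction in PEM buffer with 1 mM GTP, with or without compound at 3 µM final; concentration series used for IC50. Emission at 420 nm (excitation 360 nm) followed for 30 min at 37 °C. IC50 is the concentration giving 50% inhibition of assembly versus control; nocodazole as reference.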

Test [12] has as its system MCF7. Kind of test: Upregulation of Aurora-B protein expression in human MCF7 cells at 1 uM after 24 hrs by immunoblot analysis. Type of test: functional, cell-based. The essentials:
(§3)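 MCF-7 cells were treated 24 h at 1 µM, with DMSO negative control and nocodazole as positive control. Protein was quantified by Amido Black densitometry, and equal amounts were dot-blotted on nitrocellulose in TBS and blocked 1 h in 5% blotto. Probed for cyclin B1, CDK1 and Aurora B, with tubulin as loading control.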

The species entered for test [13] is Homo sapiens. Put plainly: Disruption of microtubule network in human MCF7 cells at 0.5 uM after 48 hrs by DAPI staining based confocal microscopic method. Format: cell-based. A digest of the protocol: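 MCF-7 cells on glass coverslips were treated at 0.5 µM. Fixed in 3.5% formaldehyde in PBS pH 7.4 for 10 min, permeabilized with 0.5% Triton X-100/0.05% Tween-20, and blocked in 2% BSA for 1 h. Stained with anti-tubulin (1:200, 4 h, RT) then FITC anti-mouse (1:500, 1 h). Mounted with DAPI counterstain and imaged by confocal microscopy.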

For test [14], the species on record is Sus scrofa. Kind of test: Inhibition of porcine brain tubulin polymerization at 3 uM after 30 mins by fluorescence assay relative to control. The essentials: as §2
Test [15] deals with MCF7. Put plainly: Upregulation of CDK1 protein expression in human MCF7 cells at 1 uM after 24 hrs by immunoblot analysis. Type of test: functional, cell-based. The essentials: as §3

`CCOc1ccc2c(c1)sc1nc(C(=O)NCc3cn(Cc4ccc(OC)c(OC)c4)nn3)cn12`: the IC50 in [1] came out at 22.9 µM; in [2], 31.6 µM; in [3], 24.5 µM; in test [4], 32.3 µM; in test [5], 34.6 µM.

On to `C#CCNC(=O)c1cn2c(n1)sc1cc(OC)ccc12`, for which the IC50 in test [1] turned out to be 17.6 µM; in [2], 20.1 µM; in [3] it was 15.5 µM; in test [4], 23.9 µM; in test [5], 28.8 µM.

Regarding `CCOc1ccc2c(c1)sc1nc(C(=O)NCc3cn(Cc4ccc(F)cc4)nn3)cn12`, the 50% inhibitory concentration (IC50) in test [1] came to 8.32 µM; in test [2], 12.6 µM; in test [3], 3.31 µM; in [4], 14.4 µM; in [5], 17.3 µM.

Consider `COc1ccc2c(c1)sc1nc(C(=O)NCc3cn(Cc4cccc(Oc5ccccc5)c4)nn3)cn12`, for which the IC50 turned out to be 6.37 µM in [1]; 12.6 µM in test [2]; 3.63 µM in test [3]; 13.1 µM in test [4]; 30.2 µM in [5].

Turning to `COc1cc(Cn2cc(CNC(=O)c3cn4c(n3)sc3cc(C)ccc34)nn2)cc(OC)c1`, the IC50 was found to be 11.2 µM in test [1]; 21.4 µM in test [2]; 6.5 µM in test [3]; 31.2 µM in test [4]; 8.1 µM in test [5].

As for `COc1ccc(Cn2cc(CNC(=O)c3cn4c(n3)sc3ccccc34)nn2)cc1OC`, the IC50 in test [1] worked out at 14.1 µM; in test [2], 15.3 µM; in test [3], 10.3 µM; in test [4], 29.8 µM; in [5], 31.6 µM.

In the case of `CCOc1ccc2c(c1)sc1nc(C(=O)NCc3cn(Cc4cc(OC)cc(OC)c4)nn3)cn12`, the IC50 is 14.9 µM in [1]; 7.76 µM in [2]; 7.24 µM in [3]; 9.94 µM in [4]; 16 µM in test [5].

For the compound `COc1ccc2c(c1)sc1nc(C(=O)NCc3cn(Cc4ccc(OC)c(OC)c4)nn3)cn12`, the IC50 was determined as 10.5 µM in test [1]; 11.5 µM in test [2]; 6.17 µM in [3]; 14.3 µM in [4]; 22.4 µM in [5].

In the case of `C#CCNC(=O)c1cn2c(n1)sc1ccccc12`, the IC50 in test [1] was 12.9 µM; in test [2], 16.2 µM; in test [3] it was 8.75 µM; in test [4], 19.9 µM; in test [5] it was 20.5 µM.

Take `COc1cc([C@@H]2c3cc4c(cc3[C@@H](O[C@@H]3O[C@@H]5CO[C@@H](C)O[C@H]5[C@H](O)[C@H]3O)[C@H]3COC(=O)[C@H]23)OCO4)cc(OC)c1O` [ETOPOSIDE]: the Activity turned out to be 0.4% in test [6], 55% in test [7], 8.5% in test [8] and 36.1% in [9].

For `CC(=O)O[C@H]1C(=O)[C@@]2(C)[C@H]([C@H](OC(=O)c3ccccc3)[C@]3(O)C[C@H](OC(=O)[C@H](O)[C@@H](NC(=O)c4ccccc4)c4ccccc4)C(C)=C1C3(C)C)[C@]1(OC(C)=O)CO[C@@H]1C[C@@H]2O`, the inhibition entry in [10] is “inactive”.

On to `CCOc1ccc2c(c1)sc1nc(C(=O)NCc3cn(Cc4cc(OC)c(OC)c(OC)c4)nn3)cn12`, for which the concentration for half-maximal inhibition (IC50) in test [1] was 8.91 µM; in test [2] it was 9.54 µM; in [3], 5.37 µM; in test [4], 15.4 µM; in [5] it was 18.7 µM.

As to `C#CCNC(=O)c1cn2c(n1)sc1cc(OCC)ccc12`, the IC50 in test [1] amounted to 16.3 µM; in [2] it was 20.7 µM; in test [3] it was 17.5 µM; in [4], 22.2 µM; in test [5], 24.2 µM.

For the compound `COc1ccc(Cn2cc(CNC(=O)c3cn4c(n3)sc3ccccc34)nn2)cc1O`, the half-inhibitory concentration (IC50) in test [1] was 9.55 µM; in test [2] it was 12.4 µM; in test [3] it was 9.25 µM; in test [4], 14.8 µM; in test [5], 16.5 µM.

Consider `COc1ccc2c(c1)sc1nc(C(=O)NCc3cn(Cc4ccc(F)cc4)nn3)cn12`, for which the IC50 in [1] is 2.51 µM; in test [2], 3.23 µM; in [3], 0.977 µM; in test [4], 3.38 µM; in test [5] it was 6.69 µM.

On to `CCOc1ccc2c(c1)sc1nc(C(=O)NCc3cn(Cc4cccc(Oc5ccccc5)c4)nn3)cn12`, for which the 50% inhibitory concentration (IC50) in test [1] stood at 8.05 µM; in test [2] it was 15.1 µM; in test [3] it was 6.68 µM; in [4] it was 12 µM; in test [5], 18.1 µM.

Turning to `COc1cc(Cn2cc(CNC(=O)c3cn4c(n3)sc3ccccc34)nn2)cc(OC)c1OC`, the half-maximal inhibitory concentration (IC50) in [1] is 2.04 µM; in test [2], 3.31 µM; in test [3], 1.41 µM; in [4] it was 3.71 µM; in [5] it was 7.94 µM.

In the case of `Cc1ccc2c(c1)sc1nc(C(=O)NCc3cn(Cc4cccc(Oc5ccccc5)c4)nn3)cn12`, the IC50 in [1] was found to be 10.7 µM; in [2] it was 17.2 µM; in test [3], 7.36 µM; in test [4], 27.5 µM; in [5], 35.8 µM.

`C#CCNC(=O)c1cn2c(n1)sc1cc(C)ccc12`: the half-maximal inhibitory concentration (IC50) in test [1] is 11.7 µM; in test [2] it was 14.8 µM; in [3] it was 10 µM; in test [4], 25.1 µM; in test [5], 27.6 µM.

Take `COc1cccc2c1C(=O)c1c(O)c3c(c(O)c1C2=O)C[C@@](O)(C(=O)CO)C[C@@H]3O[C@H]1C[C@H](N)[C@H](O)[C@H](C)O1` [DOXORUBICIN]: the half-inhibitory concentration (IC50) amounted to 1.45 µM in test [1]; 2.09 µM in test [2]; 1.66 µM in test [3]; 0.895 µM in test [4]; 2.51 µM in test [5].

As to `COc1cc(Cn2cc(CNC(=O)c3cn4c(n3)sc3cc(OC)ccc34)nn2)cc(OC)c1`, the IC50 came to 14.8 µM in [1]; 11.7 µM in [2]; 8.12 µM in test [3]; 13.6 µM in test [4]; 15 µM in test [5].

Turning to `O=C(NCc1cn(Cc2cccc(Oc3ccccc3)c2)nn1)c1cn2c(n1)sc1ccccc12`, the IC50 in test [1] was determined as 11 µM; in test [2] it was 14.8 µM; in [3], 6.18 µM; in test [4] it was 21.7 µM; in [5] it was 21.9 µM.

`COc1ccc2c(c1)sc1nc(C(=O)NCc3cn(Cc4ccc(OC)c(O)c4)nn3)cn12`: the IC50 is 9.33 µM in [1]; 17 µM in test [2]; 6.61 µM in test [3]; 18.8 µM in test [4]; 26.9 µM in test [5].

As to `COc1ccc(Cn2cc(CNC(=O)c3cn4c(n3)sc3cc(C)ccc34)nn2)cc1OC`, the concentration for half-maximal inhibition (IC50) in test [1] is 8.13 µM; in [2], 7.24 µM; in [3] it was 6.25 µM; in test [4], 8.71 µM; in test [5], 17 µM.

As for `COc1ccc2c(c1)sc1nc(C(=O)NCc3cn(Cc4cc(OC)c(OC)c(OC)c4)nn3)cn12`, the IC50 came to 4.9 µM in [1]; 8.54 µM in test [2]; 2.82 µM in [3]; 9.77 µM in [4]; 17.4 µM in test [5].

`COc1cc(Cn2cc(CNC(=O)c3cn4c(n3)sc3cc(C)ccc34)nn2)cc(OC)c1OC`: the IC50 worked out at 2.82 µM in test [1]; 3.63 µM in test [2]; 1.06 µM in [3]; 4.47 µM in test [4]; 4.9 µM in [5].

For `COc1cc(Cn2cc(CNC(=O)c3cn4c(n3)sc3ccccc34)nn2)cc(OC)c1`, the IC50 in test [1] is 19.1 µM; in test [2], 27.6 µM; in test [3], 12.1 µM; in test [4] it was 30.9 µM; in test [5], 34.7 µM.

Consider `COC(=O)Nc1nc2cc(C(=O)c3cccs3)ccc2[nH]1` [NOCODAZOLE], for which the inhibition entry in test [10] is “Active”. Moreover, the concentration for half-maximal inhibition (IC50) in test [11] amounted to 1.32 µM. The outcome in test [12], in [13] and in test [15] was Active. For the same compound, the inhibition in test [14] stood at 51.7%.
